Screening data: PubChem BioAssay, The Scripps Research Institute Molecular Screening Center
CHRM1 PAM: potentiates human M1 receptor response to acetylcholine; actives 0.088% (n = 360,000); activation, % at 3 µM; CHO-K1 hM1, Fluo-8 calcium fluorescence, ACh EC20; 0% = ACh EC20, 100% = maximal ACh; in the data active = activation above about 19%, passing the limit was not always enough
CHRM5 agonist: agonists of human muscarinic M5 receptor (CHRM5). P08912. CHO-K1 hM5 cells, Fluo-8 calcium fluorescence; 0% DMSO wells, 100% maximal acetylcholine response. activation, % at 3 µM. actives 0.19% (n = 360,000);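 active = activation above the run's mean over test compounds plus 3 SD, cut at about 23% in these data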;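 also: signal is peak over basal fluorescence ratio across the kinetic read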
Target sequence (P08912 whole entry, looked up): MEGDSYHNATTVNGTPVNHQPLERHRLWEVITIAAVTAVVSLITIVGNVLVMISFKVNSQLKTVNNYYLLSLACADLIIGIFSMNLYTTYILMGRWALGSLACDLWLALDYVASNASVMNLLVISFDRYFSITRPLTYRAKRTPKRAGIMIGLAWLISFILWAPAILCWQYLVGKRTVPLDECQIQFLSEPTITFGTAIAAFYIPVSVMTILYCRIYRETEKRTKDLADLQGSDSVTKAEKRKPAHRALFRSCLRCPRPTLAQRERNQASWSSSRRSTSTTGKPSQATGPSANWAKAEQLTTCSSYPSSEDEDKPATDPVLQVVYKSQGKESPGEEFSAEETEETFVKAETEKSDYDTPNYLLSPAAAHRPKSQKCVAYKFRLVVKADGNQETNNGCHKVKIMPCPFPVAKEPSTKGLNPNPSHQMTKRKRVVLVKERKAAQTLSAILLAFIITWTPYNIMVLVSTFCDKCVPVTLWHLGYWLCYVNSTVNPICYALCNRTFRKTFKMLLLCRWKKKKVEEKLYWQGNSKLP
CHRM5 PAM: CHRM5 positive allosteric modulation; CHO-K1 hM5, Fluo-8 calcium, ACh EC20 PAM; 0% = ACh EC20, 100% = ACh EC100; activation, % at 3 µM; actives 0.3% (n = 360,000); AID 624038;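 active = activation above the run cutoff, the mean activation of all test compounds plus 3 SD, cut at about 18% in these data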
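Test system: CHO-K1 hM5 cells / Doses: single-point, 3 µM nominal / Times: Post-acetylcholine fluorescence recording 140 s / Technique: Fluo-8 calcium fluorescence / Measure: Max/basal fluorescence ratio as % of EC20–EC100 ACh window / Benchmarks: low control EC20 acetylcholine (0%), high control EC100 acetylcholine (100%) / Replicates: one well per compound, no replicates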
M5 antag: antagonists of human muscarinic M5 receptor (CHRM5) | inhibition, % at 3 µM | CHO-hM5 cells, Fluo-8 calcium fluorescence, ACh EC80 | actives 0.59% (n = 360,000);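 active = inhibition above a per-plate cutoff, the mean of that plate's test compounds plus 3 SD, cut at about 27% in these data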;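 also: 0% = acetylcholine EC80 with DMSO and 100% = DMSO without agonist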
CHRM1 antagonist: blocks human M1 muscarinic receptor; CHO-K1 hM1, Fluo-8 calcium fluorescence, ACh EC80 antagonist; inhibition, % at 3 µM; actives 1.3% (n = 360,000);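 active = percent inhibition above its own plate's cutoff, namely the mean of that plate's compound wells plus 3 SD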;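 also: peak over basal fluorescence ratio during 140 s after agonist addition; 0% = ACh EC80 plus DMSO and 100% = DMSO alone without agonist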
CHRM1 agonist: activates human CHRM1 receptor; CHO-K1 hM1, Fluo-8 calcium fluorescence, agonist mode; 0% DMSO, 100% acetylcholine EC100; activation, % at 3 µM; actives 0.33% (n = 360,000); AID 588814;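 active = activation above the run's mean compound activation plus 3 SD, cut at about 16% in these data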;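 also: peak over basal fluorescence ratio within a 140 s kinetic read after compound addition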
The depositor's hits bear a star. Compounds with a hit are over-represented: about 2% of the library has one in this group of screens.

Results for N#Cc1cccc(NC(=O)CSc2ccc3c4c(cccc24)C(=O)c2ccccc2-3)c1 ?
CHRM1 PAM: -16; CHRM5 agonist: 6; CHRM5 PAM: -15; M5 antag: 33*; CHRM1 antagonist: 32*; CHRM1 agonist: 44*

What do the screens show for `COc1ccccc1N1CCN(C(=O)c2cn(Cc3ccccc3)nc2-c2cccnc2)CC1`?
CHRM1 PAM: 5; CHRM5 agonist: 29*; CHRM5 PAM: -10; M5 antag: -3; CHRM1 antagonist: 2; CHRM1 agonist: 11

How did CC(CCC(C)C(C)(C)C)[C@@H]1CC[C@H]2C3C[C@H](OS(O)(=S)=S)[C@H]4C[C@H](OS(O)(=S)=S)[C@@H](OS(O)(=S)=S)C[C@]4(C)[C@H]3CC[C@]12C (some centres undefined) (tested in a mixture with another compound) do in these assays?
CHRM1 PAM: 5; CHRM5 agonist: 21; CHRM5 PAM: -27; M5 antag: 13; CHRM1 antagonist: 3; CHRM1 agonist: 37*

Results for O=C(O)c1ccc(N(Cc2ccccc2)S(=O)(=O)c2ccccc2)cc1 ?
CHRM1 PAM: -7; CHRM5 agonist: -1; CHRM5 PAM: -2; M5 antag: 2; CHRM1 antagonist: 16; CHRM1 agonist: -4

How did COC(C(=O)Nc1ccc(S(=O)(=O)Nc2ccc(F)cc2)cc1)c1ccccc1 (centres undefined) do in these assays?
CHRM1 PAM: 7; CHRM5 agonist: 20; CHRM5 PAM: 0; M5 antag: 0; CHRM1 antagonist: 3; CHRM1 agonist: 18*

Results for COC(=O)C1=CN(c2cccc(OCc3ccccc3)c2)C(N)=C(C#N)C1c1ccc(-c2ccccc2)cc1 (centres undefined) ?
CHRM5 agonist: 1; CHRM5 PAM: 11; M5 antag: -16

How did OCCNCc1cc(Br)ccc1OCc1ccc(Cl)cc1 do in these assays?
CHRM1 PAM: -5; CHRM5 agonist: 6; CHRM5 PAM: -5; M5 antag: 2; CHRM1 antagonist: 4; CHRM1 agonist: 23*

How did CN(C)C(CNC(=O)c1ccc(NC(=O)CC#N)cc1)c1ccccc1 (centres undefined) do in these assays?
CHRM1 PAM: -20; CHRM5 agonist: -20; CHRM5 PAM: -2; M5 antag: 15; CHRM1 antagonist: 30*; CHRM1 agonist: -8

Results for COC(=O)C(/C=N/OCc1ccc([N+](=O)[O-])cc1)NC(=O)c1cccc(Cl)c1 (centres undefined) ?
CHRM1 PAM: 4; CHRM5 agonist: 34*; CHRM5 PAM: -10; M5 antag: -1; CHRM1 antagonist: 4; CHRM1 agonist: 25*

How did O=C(Nc1ccc(F)cc1)C(CCc1ccccc1)N1CCN(Cc2c(F)cccc2Cl)CC1 (centres undefined) do in these assays?
CHRM5 agonist: -1; CHRM5 PAM: -4; M5 antag: -2

How did CCn1c(Cc2ccccc2)n[nH]c1=S do in these assays?
CHRM1 PAM: 5; CHRM5 agonist: -10; CHRM5 PAM: 7; M5 antag: -5; CHRM1 antagonist: -11; CHRM1 agonist: -5

How did CCCCC(CC)C1OCC(C[N+]2(C)CCOCC2)O1 (centres undefined) do in these assays?
CHRM1 PAM: -21; CHRM5 agonist: -7; CHRM5 PAM: -11; M5 antag: 5; CHRM1 antagonist: 43*; CHRM1 agonist: -10

Results for COc1cccc(C(C)(O)c2nc(-c3cc(F)cc(F)c3)cs2)c1 (centres undefined) ?
CHRM1 PAM: -3; CHRM5 agonist: 1; CHRM5 PAM: -5; M5 antag: 2; CHRM1 antagonist: -1; CHRM1 agonist: -2

Results for c1ccc(SC23CCCCN(CCC2)C32OCCO2)cc1 (centres undefined) ?
CHRM5 agonist: -4; CHRM5 PAM: 3; M5 antag: -6

Results for COc1ccc(NC(=O)c2cc(C3CCCCN3S(=O)(=O)c3cccs3)on2)c(C)c1 (centres undefined) ?
CHRM1 PAM: 3; CHRM5 agonist: -1; CHRM5 PAM: -1; M5 antag: -3; CHRM1 antagonist: -10; CHRM1 agonist: -6
